Reference: ChEMBL document CHEMBL1128245, “Dual-acting thromboxane receptor antagonist/synthase inhibitors: synthesis and biological properties of [2-substituted-4-(3-pyridyl)-1,3-dioxan-5-yl] alkenoic acids” (J Med Chem, 1995)

Columns and labels:
[1] = test system: Thromboxane-A synthase (Canis familiaris); experiment: Ex vivo […] (TXA2 synthase) inhibitory activity after 8 hr of oral dosing (1 mg/kg) in the dog; details: Canis lupus familiaris
[2] = test system: Thromboxane-A synthase (Canis familiaris); experiment: Ex vivo […] (TXA2 synthase) inhibitory activity after 5 hr of oral dosing (1 mg/kg) in the dog; details: Canis lupus familiaris
Prostacyclin synthase = target: T1, Prostacyclin synthase (Homo sapiens, UniProt Q16647); experiment: In vitro inhibition of Prostaglandin I2 synthase in cultured human endothelial cells
T1 sequence (Q16647 whole entry): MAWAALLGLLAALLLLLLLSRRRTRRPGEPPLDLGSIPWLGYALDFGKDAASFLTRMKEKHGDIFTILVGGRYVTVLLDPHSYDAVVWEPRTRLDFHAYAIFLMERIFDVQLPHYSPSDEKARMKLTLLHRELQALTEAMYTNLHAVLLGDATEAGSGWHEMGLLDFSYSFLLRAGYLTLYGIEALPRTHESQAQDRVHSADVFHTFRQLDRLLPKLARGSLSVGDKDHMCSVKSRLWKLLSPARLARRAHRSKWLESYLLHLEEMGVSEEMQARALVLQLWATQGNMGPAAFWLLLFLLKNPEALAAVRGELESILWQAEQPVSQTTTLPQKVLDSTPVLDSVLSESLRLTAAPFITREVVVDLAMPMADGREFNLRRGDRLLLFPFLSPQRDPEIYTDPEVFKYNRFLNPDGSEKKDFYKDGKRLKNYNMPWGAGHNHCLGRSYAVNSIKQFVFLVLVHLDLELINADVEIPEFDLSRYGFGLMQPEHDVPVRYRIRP

Thromboxane-A synthase = target: T2, Thromboxane-A synthase (Homo sapiens, UniProt P24557); experiment: In vitro Inhibition of thromboxane synthase from human blood platelet microsomes
T2 sequence (P24557 whole entry): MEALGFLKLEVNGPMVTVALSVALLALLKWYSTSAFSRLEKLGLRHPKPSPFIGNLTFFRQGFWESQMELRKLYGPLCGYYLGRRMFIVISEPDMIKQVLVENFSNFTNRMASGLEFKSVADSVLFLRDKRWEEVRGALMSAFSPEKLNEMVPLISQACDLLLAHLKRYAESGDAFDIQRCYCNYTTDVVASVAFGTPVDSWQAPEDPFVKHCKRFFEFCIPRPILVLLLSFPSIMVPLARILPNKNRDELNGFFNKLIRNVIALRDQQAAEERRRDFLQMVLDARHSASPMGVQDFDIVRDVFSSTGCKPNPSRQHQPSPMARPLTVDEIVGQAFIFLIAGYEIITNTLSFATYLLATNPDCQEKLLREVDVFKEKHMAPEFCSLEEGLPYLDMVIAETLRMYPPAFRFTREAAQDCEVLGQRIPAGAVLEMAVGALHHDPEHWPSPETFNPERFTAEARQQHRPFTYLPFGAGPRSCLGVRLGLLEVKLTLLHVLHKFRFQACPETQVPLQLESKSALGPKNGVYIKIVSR
Summary of the method: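 Human blood platelet microsomes incubated with [1-14C]arachidonic acid with or without inhibitor. Conversion to labeled thromboxane B2 quantified radiochromatographically. n = 2.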

Homo sapiens = organism: Homo sapiens; experiment: In vitro inhibition of U-46,619-induced aggregation of unwashed human platelets.; format: functional; details: Homo sapiens; read-out: pA2 (converted)
Summary of the method: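 Citrated (3.2%) human venous blood spun at 200g for 10 min. Platelet-rich plasma aggregated with U46619 with or without several antagonist concentrations.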

[3] = test system: Thromboxane-A synthase (Canis familiaris); experiment: Ex vivo […] (TXA2 synthase) inhibitory activity after 24 hr of oral dosing (1 mg/kg) in the dog; details: Canis lupus familiaris
Rattus norvegicus [4] = experiment: Ex vivo […] (TXA2 synthase) inhibitory activity after 3 hr of oral dosing (10 mg/kg) in the rat; format: functional
Summary of the method: (§1)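 Rats (n = 6) gavaged, anesthetized, aortic blood taken at 1, 3 or 5 h after dosing. A blood aliquot was challenged with collagen and TXB2 measured by radioimmunoassay; expressed as % inhibition of TXA2 synthase (±SEM).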

Rattus norvegicus [5] = experiment: Ex vivo TXA2 ([…]) antagonist activity was determined for U-46,619 induced aggregation (dose ratio) after 1 hr of oral dosing (10 mg/kg) in the rat; format: functional
Summary of the method: (§2)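 Conscious rats (n = 6) dosed by oral gavage, then anesthetized and bled from the abdominal aorta at 1, 3 or 5 h. Platelet-rich plasma aggregated with U46619 before and after dosing to give a U46619 dose ratio. ">" values mark the maximum dose ratio achievable at the top U46619 concentration (1 × 10^-4 M).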

Rattus norvegicus [6] = experiment: Ex vivo TXA2 ([…]) antagonist activity was determined for U-46,619 induced aggregation (dose ratio) after 3 hr of oral dosing (10 mg/kg) in the rat; format: functional
Summary of the method: as §2

Rattus norvegicus [7] = experiment: Ex vivo TXA2 ([…]) antagonist activity was determined for U-46,619 induced aggregation (dose ratio) after 5 hr of oral dosing (10 mg/kg) in the rat; format: functional
Summary of the method: as §2

Rattus norvegicus [8] = experiment: Ex vivo […] (TXA2 synthase) inhibitory activity after 5 hr of oral dosing (10 mg/kg) in the rat; format: functional
Summary of the method: as §1

Rattus norvegicus [9] = experiment: Ex vivo […] (TXA2 synthase) inhibitory activity after 1 hr of oral dosing (10 mg/kg) in the rat; format: functional
Summary of the method: as §1

## N#Cc1ccccc1C1OCC(C/C=C\CCC(=O)O)C(c2cccnc2)O1 (centres undefined)
[1]
  inhibition: 84%
[2]
  inhibition: 91%
Prostacyclin synthase
  IC50: > 100000 nM
Thromboxane-A synthase
  IC50: 54 nM
Homo sapiens
  Kb: 245 nM
[3]
  inhibition: 82.6%

## CC(C)(Oc1ccccc1[N+](=O)[O-])C1OCC(C/C=C\CCC(=O)O)C(c2cccnc2)O1 (centres undefined)
Rattus norvegicus [4]
  Inhibition: 75.8%
Rattus norvegicus [5]
  Antagonist activity: >57
Rattus norvegicus [6]
  Antagonist activity: 9
Prostacyclin synthase
  IC50: < 1000 nM
Thromboxane-A synthase
  IC50: < 10 nM
Rattus norvegicus [7]
  Antagonist activity: 3
Rattus norvegicus [8]
  Inhibition: 63.2%
Homo sapiens
  Kb: 11.2 nM
Rattus norvegicus [9]
  Inhibition: 85.5%

## CC(C)(Oc1ccc(F)cc1)C1OCC(C/C=C\CCC(=O)O)C(c2cccnc2)O1 (centres undefined)
Rattus norvegicus [4]
  Inhibition: 80%
Rattus norvegicus [5]
  Antagonist activity: 6
Rattus norvegicus [6]
  Antagonist activity: 4
Prostacyclin synthase
  IC50: 2000 nM
Thromboxane-A synthase
  IC50: 51 nM
Rattus norvegicus [7]
  Antagonist activity: 4
Rattus norvegicus [8]
  Inhibition: 83%
Homo sapiens
  Kb: 120 nM
Rattus norvegicus [9]
  Inhibition: 93.2%
